Source: PubChem BioAssay (several laboratories)
The full list was thinned out, with hits kept by preference.
Ecoli tolC – blocks growth of E. coli BW25113 tolC mutant; 65,000 compounds, 2.2% hits; OD615; AID 573; growth inhibition, % at 10 µM (by protocol);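 active means growth inhibition at or above a cutoff equal to the mean over every tested compound plus 3 SD, cut at about 60% in these data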;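 further: growth measured after 20 h incubation at 37 °C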
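Test system: tolC-deleted E. coli BW25113 | Medium: LB with kanamycin 50 µg/mL | Compound dosing: Single concentration, 10 µM final per compound | Schedule: 37 °C, 20 h exposure | Measured by: OD at 615 nm | Evaluation: Percent growth inhibition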
AP complement – orthogonal test for alternative complement pathway inhibitors | 62,000 compounds, 0.08% hits | inhibition, % at 5 µM | Human serum alternative complement pathway, LPS-coated ELISA, C3 deposition; tested in compound mixtures;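 active means inhibition above 30% in each of the two pooled mixtures holding the compound, so the lower value exceeds 30%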;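 further: 0% = serum in Mg-EGTA without compound and 100% = EDTA serum blank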
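Test system: human serum complement alternative pathway, C3 deposition onto LPS / Medium: Mg2+-EGTA GVB++ buffer containing human serum at 1:15 dilution / Probe or stimulus: Plate-bound LPS / Times: 1 h at 37 °C / Signal: ELISA with HRP anti-human C3 antibody, TMB substrate, absorbance 450 nm / Measure: percent inhibition / Repeats: two pool placements per compound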
E coli RNAP – blocks E. coli RNA polymerase transcription. P0A8V2. fluorescence transcription assay. inhibition, %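 (tested at 10 µM)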. 62,000 compounds, 0.2% hits; in the data active means inhibition above about 20%;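 further: 0% = enzyme without compound and 100% = no enzyme blank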
MMP13 inh – MMP13 (human) collagenase inhibition. P45452. MMP-13 fTHP FRET cleavage, Mca fluorescence. inhibition, % at 4 µM. 65,000 compounds, 0.07% hits;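 active means inhibition above the mean of compound-free control plate wells plus 3 SD, cut at about 14% in these data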;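 further: 0% = DMSO wells and 100% = wells with reference MMP-13 inhibitor after basal subtraction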
BAP1 inh – blocks human BAP1 ubiquitin-AMC hydrolysis | 72,000 compounds, 0.48% hits | recombinant BAP1, Ub-AMC hydrolysis fluorescence kinetic; hits give low values | calls only at 20 µM;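 active means activity remaining at or below 50% of control, provided the compound also passes the data quality filters; inactive means the rest, including low values that fail the filters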;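 further: 100% = DMSO wells rate and 0% = substrate alone blank rate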
E coli WT exp – blocks growth of wild type E. coli BW25113 | OD600 absorbance | growth inhibition, % at 100 µM | 98,000 compounds, 0.15% hits | AID 710;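 active means growth inhibition above about 50% at one test dose, limit read from the data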;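 further: growth measured after 20 h incubation at 37 °C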
Numbers without * were called inactive; i = inactive; · = no result given.

SMILES	Ecoli tolC	AP complement	E coli RNAP	MMP13 inh	BAP1 inh	E coli WT exp
Brc1ccc2nc(Nc3ccccn3)nc(-c3ccccc3)c2c1	·	·	·	·	i	·
COc1ccccc1C(=O)Nc1cccc2c1C(=O)c1ccccc1C2=O	·	·	·	·	i	·
c1ccc(N(c2ccccc2)c2nc(N3CCCC3)nc(-n3ccnc3)n2)cc1	5.8	6.4	0.8	8.4	i	5.0
[N-]=[N+]=CC(=O)c1ccnc(C(=O)C=[N+]=[N-])c1	8.0	·	1.1	-2.5	i	55.0*
Cc1ccc(C2c3c(-c4ccccc4O)n[nH]c3C(=O)N2Cc2ccncc2)cc1 (centres undefined)	68.8*	2.7	3.9	1.3	i	5.0
Cc1ccc(OCC(=O)Nc2ccccc2C)cc1C	·	·	·	·	i	·
Cc1nnc(SCC(=O)Nc2sc3c(c2C#N)CCCCC3)n1N	·	·	·	·	·	9.0
CC(=O)c1ccc(C(=O)Nc2nc3c(ccc4ccccc43)s2)cc1	·	·	·	·	i	·
O=C(NC1CCCCC1)c1cc2nc(-c3ccco3)cc(C(F)(F)F)n2n1	9.1	7.7	11.6	-21.3	·	-3.0
Cc1cccc(NC(=O)c2cc(N3CCOCC3)nc3ccccc23)c1	4.7	·	20.6*	-14.2	i	-7.0
O=C(C1CCN(c2nnc(-n3cccc3)s2)CC1)N1CCOCC1	-15.7	5.9	7.3	-0.6	i	0.0
O=C1c2ccccc2C(O)(Cc2ccccc2)N1CCCN1CCOCC1 (centres undefined)	-18.9	14.3	6.3	-4.2	i	5.0
OCCn1c(-c2ccc3c(c2)OCO3)csc1=Nc1ccccc1	75.7*	11.4	9.2	2.3	i	9.0
COc1ccc2nc3c(cc2c1)c(NC(=O)c1cccs1)nn3CC(C)C	78.0*	8.9	-3.9	-62.0	·	-15.0
COC(=O)c1[nH]c2ccc(C)cc2c1NS(=O)(=O)c1ccc(F)cc1	82.6*	6.1	-2.6	-3.8	i	-5.0
CCOc1cc(C2C(C(=O)OC)=C(C)NC3=C2C(=O)CC(c2ccc(OC)cc2)C3)cc(Cl)c1O (centres undefined)	·	·	·	·	i	·
CC1=CCC2CC1NC(=O)CCOCCC(=O)NC2(C)C (centres undefined)	·	·	·	·	i	·
O=C1CC(N(CCc2ccccc2)C(=O)c2cccc(F)c2)C(=O)N1c1ccc(Cl)cc1 (centres undefined)	·	·	·	·	i	·
CCSC1=C(C#N)C2(CCCC2)C(C#N)=C(N)N1	14.9	2.3	11.5	-1.1	i	-6.0
O=C(Nc1nc(-c2cccs2)cs1)c1cccc(S(=O)(=O)N2CCCCCC2)c1	44.4	-10.5	0.5	-5.7	·	-16.0
O=C1c2ccccc2C(O)(Cc2ccccc2)N1C1CCCCC1 (centres undefined)	100.0*	15.6	8.6	1.8	i	-4.0
O=C(Nc1nnc(C2CC2)o1)c1ccc(S(=O)(=O)N2CCCc3ccccc32)cc1	100.0*	10.8	-1.4	10.5	i	6.0
Cc1nnc(NC(=O)c2ccccc2[N+](=O)[O-])s1	·	·	·	·	i	·
COc1cc(NS(=O)(=O)c2ccc(OC)c(C)c2C)c(OC)cc1Cl	64.9*	30.9	7.8	7.4	i	-11.0
O=C(c1ccco1)N1CCN(c2nc(C3CC3)nc3sc4c(c23)CCCC4)CC1	77.3*	8.3	6.0	-8.7	i	-11.0
SMILES	Ecoli tolC	AP complement	E coli RNAP	MMP13 inh	BAP1 inh	E coli WT exp
COc1cc(NS(=O)(=O)c2ccc(NC(=O)c3ccc(OC)c(OC)c3)cc2)ncn1	·	·	·	·	i	·
CC(=O)c1ccc(C(=O)Nc2nnc(-c3ccc(Cl)cc3)o2)cc1	100.0*	20.7	-0.8	1.4	i	·
O=C(Nc1ccccc1C(F)(F)F)C(Cc1ccccc1)N1C(=O)c2ccccc2C1=O (centres undefined)	·	·	·	·	i	·
COc1ccc(-c2cc(C(F)(F)F)n3nc(C(=O)NCc4ccco4)c(Cl)c3n2)cc1	·	·	·	·	·	-15.0
CCc1ccc(NC(=O)CSc2nnc(Cc3cccn3C)n2-c2ccc(F)cc2)cc1	66.1*	5.9	4.2	4.2	i	-15.0
CCCCn1c(NC(=O)c2ccccc2)c(C#N)c2nc3ccccc3nc21	66.9*	12.6	-1.6	-75.7	·	2.0
On1onc2c3cc(-c4ccccc4)nc3ccc21	98.0*	4.6	3.1	4.7	i	42.0
C(=C\c1ccccc1)/CSc1nnc(-c2ccccn2)n1Cc1ccco1	92.6*	1.6	13.4	6.3	i	-12.0
COc1ccc(Nc2nc(N3CCCC3)c3ccccc3n2)cc1	76.2*	3.8	1.8	-6.3	·	20.0
O=C(Nc1nc2ccccc2s1)C1CCCN1S(=O)(=O)c1ccc(Cl)cc1 (centres undefined)	85.8*	11.7	5.2	0.7	i	-7.0
CN1/C(=C\C(=O)COc2ccc3c(c2)OCO3)C(C)(C)c2ccccc21	88.9*	9.1	3.6	-1.5	·	-28.0
O=C1CC(c2cccc(Br)c2)Nc2ccc3ccccc3c21 (centres undefined)	·	·	·	·	i	·
CCOC(=O)c1cc2sc(C)cc2n1C(C)C(=O)OCC (centres undefined)	61.5*	-0.1	4.2	1.0	i	6.0
Cc1ccc(C)c2[nH]c(=O)c(CN(CC3CCCO3)S(=O)(=O)c3ccc4c(c3)OCCO4)cc12 (centres undefined)	60.4*	14.4	-1.9	-3.3	i	-1.0
c1cncc(CSc2nnc(-c3cccnc3)n2Cc2ccco2)c1	-17.3	6.2	·	-4.2	i	-2.0
CC(C)COC(=O)NCCOC(=O)Nc1cccc(Cl)c1	89.0*	-0.7	10.2	0.1	i	25.0
Cc1c(C(=O)OCCOc2ccccc2)[nH]c2c1C(=O)CCC2	63.4*	2.6	4.1	-0.1	i	-8.0
CCOC(=O)c1nnn(-c2nonc2-n2cccc2)c1CCl	·	·	·	·	·	9.0
COc1ccc(-c2nnc(NC(=O)c3ccc(S(=O)(=O)N4CCCc5ccccc54)cc3)o2)cc1	15.4	26.9	3.9	-5.0	·	-7.0
CCOc1ccc(Nc2cc(C)nc(-n3nc(C)cc3C)n2)cc1	72.2*	0.9	·	1.2	i	10.0
O=C(Nc1ccc(O)c(-c2nc3ccccc3o2)c1)c1ccccc1Cl	·	·	·	·	i	·
CN1C(=O)C(C)(C)N(Cc2ccccc2)c2ccccc21	·	·	·	·	i	·
CN(c1ccccc1)c1nc(N2CCCC2)nc(-n2ccnc2)n1	96.2*	9.6	-2.7	-1.2	i	12.0
O=C(Nc1cccnc1Cl)c1nn2c(C(F)(F)F)cc(-c3cc(Br)cs3)nc2c1Br	·	·	·	·	i	·
COC(=O)c1ccccc1NC(=O)c1cnn2c(C(F)(F)F)cc(-c3ccccc3)nc12	·	·	·	·	i	·
O=C(Cc1ccccc1)Nc1nnc(-c2ccccc2I)s1	·	·	·	·	i	·
COc1ccc(-n2cnc3cc(NCc4cccs4)ccc32)cc1	98.0*	25.5	·	-13.1	i	-12.0
CCOC(=O)N1CCN(c2nc(N(c3ccccc3)c3ccccc3)nc(-n3ccnc3)n2)CC1	66.3*	20.3	-1.1	-1.0	i	·
O=C(NCc1ccco1)C(C(=O)c1ccc(F)cc1)n1ccccc1=O (centres undefined)	96.9*	7.0	9.4	3.1	i	8.0
O=C(Nc1ccccc1F)c1cc2ccccc2oc1=O	·	·	·	·	i	·
